Reference: ChEMBL document CHEMBL2396592, “Discovery of Dap-3 polymyxin analogues for the treatment of multidrug-resistant Gram-negative nosocomial infections” (J Med Chem, 2013)
Values after ≈ are worked out from the molar mass of the structure shown. *1 amine or outer side, *2 acyl side, *3 side chain or, on linkers, in order; H or OH if unused. Where a SMILES comes first, the peptide text is derived from it. Bridges are numbered along the chain shown (N, C = ends). [ ]: non-standard residue; d: D form. The star is where a group is joined. Isonicotinoyl(2-Ph) = O=C(c1ccnc(-c2ccccc2)c1)*; Benzoyl(3-Ph) = O=C(c1cccc(-c2ccccc2)c1)*; Benzoyl(4-Ph) = O=C(c1ccc(-c2ccccc2)cc1)*; X16 = COc1cc(C(=O)*)cc(-c2ccccc2)n1; X17 = O=S(=O)(c1cccc(-c2ccccc2)c1)*; X19 = O=C(c1ccnc(-c2cccc(Cl)c2)c1)*; X15 = N#Cc1ccc(C(=O)*)cc1-c1ccccc1; X13 = COc1ccc(-c2ccccc2)cc1C(=O)*; X14 = O=C(c1ccc(Oc2ccccc2)nc1)*; X18 = c1ccc(-c2cccc(N*)c2)cc1; Dab = NCC[C@H](N)C(=O)O; Dap = NC[C@H](N)C(=O)O; CO = O=C([*:1])[*:2]

Legend:
Acinetobacter baumannii [1] = experiment: Antibacterial activity against polymyxin-sensitive Acinetobacter baumannii clinical isolate 3167 assessed as growth inhibition by broth microdilution method; type: functional
Escherichia coli = experiment: Antibacterial activity against polymyxin-sensitive Escherichia coli isolate 1 assessed as growth inhibition by broth microdilution method; type: functional
Acinetobacter baumannii [2] = experiment: Antibacterial activity against polymyxin-resistant Acinetobacter baumannii clinical isolate 1649 assessed as growth inhibition by broth microdilution method; type: functional
Acinetobacter baumannii [3] = experiment: Bactericidal activity against polymyxin-resistant Acinetobacter baumannii clinical isolate 1649; type: functional
[4] = Cytotoxicity against human RPTEC after 24 hrs by LDH assay; type: cell-based; settings: RPTEC cells, read-out: TC50
Method in brief: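 Primary human renal proximal tubule epithelial cells in REGM (EGF, hydrocortisone, epinephrine, insulin, T3, transferrin, gentamycin/amphotericin-B, FBS). After 72 h of growth at 37 °C, 5% CO2, cells were exposed for 24 h to aqueous compound at 100, 67, 44, 30, 20 and 13 μM. LDH release into the supernatant was measured by kit and TC50 (μM) derived, with PMB and PMBN as controls.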

Pseudomonas aeruginosa [5] = experiment: Antibacterial activity against polymyxin-sensitive Pseudomonas aeruginosa 1401 assessed as growth inhibition by broth microdilution method; type: functional
Method in brief: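 CLSI broth microdilution MIC against P. aeruginosa 1401 (PA01) and 1402 (UC12120), the two strains used in the mouse thigh model.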

Klebsiella pneumoniae = experiment: Antibacterial activity against polymyxin-sensitive ESBL-positive Klebsiella pneumoniae clinical isolate 3700 assessed as growth inhibition by broth microdilution method; type: functional
Pseudomonas aeruginosa [6] = experiment: Antibacterial activity against polymyxin-resistant Pseudomonas aeruginosa clinical isolate 1646 assessed as growth inhibition by broth microdilution method; type: functional
Method in brief: (§1)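 Test strain PA-1646 is a P. aeruginosa isolate with a mutated PmrAB two-component system. The system is constitutively active, so the modified lipid A moiety is constantly expressed on the cell surface, giving a polymyxin-resistant phenotype.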

Pseudomonas aeruginosa [7] = experiment: Bactericidal activity against polymyxin-resistant Pseudomonas aeruginosa clinical isolate 1646; type: functional; method in brief: as §1

## COc1ccc(-c2ccccc2)cc1C(=O)N[C@@H](CCN)C(=O)N[C@H](C(=O)N[C@@H](CN)C(=O)N[C@H]1CCNC(=O)[C@H]([C@@H](C)O)NC(=O)[C@H](CCN)NC(=O)[C@H](CCN)NC(=O)[C@H](CC(C)C)NC(=O)[C@@H](Cc2ccccc2)NC(=O)[C@H](CCN)NC1=O)[C@@H](C)O (X13-[Dab]T[Dap][Dab][Dab][dF]L[Dab][Dab]T; lactam 4-C)
Acinetobacter baumannii [1]
  MIC: 0.25 µg/mL
Escherichia coli
  MIC: 0.5 µg/mL
Acinetobacter baumannii [2]
  MIC: 4 µg/mL
Acinetobacter baumannii [3]
  MBC: 4 µg/mL (≈ 3.18 µM)
[4]
  CC50 at 24 h: 19 µM
Pseudomonas aeruginosa [5]
  MIC: 0.5 µg/mL
Klebsiella pneumoniae
  MIC: 0.25 µg/mL
Pseudomonas aeruginosa [6]
  MIC: 2 µg/mL
Pseudomonas aeruginosa [7]
  MBC: 2 µg/mL (≈ 1.59 µM)

## CC(C)C[C@@H]1NC(=O)[C@@H](Cc2ccccc2)NC(=O)[C@H](CCN)NC(=O)[C@@H](NC(=O)[C@H](CN)NC(=O)[C@@H](NC(=O)[C@H](CCN)NC(=O)c2ccc(Oc3ccccc3)nc2)[C@@H](C)O)CCNC(=O)[C@H]([C@@H](C)O)NC(=O)[C@H](CCN)NC(=O)[C@H](CCN)NC1=O (X14-[Dab]T[Dap][Dab][Dab][dF]L[Dab][Dab]T; lactam 4-C)
Acinetobacter baumannii [1]
  MIC: 0.25 µg/mL
Escherichia coli
  MIC: 0.25 µg/mL
Acinetobacter baumannii [2]
  MIC: 2 µg/mL
Acinetobacter baumannii [3]
  MBC: 4 µg/mL (≈ 3.21 µM)
[4]
  CC50 at 24 h: 61 µM
Pseudomonas aeruginosa [5]
  MIC: 1 µg/mL
Klebsiella pneumoniae
  MIC: 0.25 µg/mL
Pseudomonas aeruginosa [6]
  MIC: 4 µg/mL
Pseudomonas aeruginosa [7]
  MBC: 16 µg/mL (≈ 12.8 µM)

## CC(C)C[C@@H]1NC(=O)[C@@H](Cc2ccccc2)NC(=O)[C@H](CCN)NC(=O)[C@@H](NC(=O)[C@H](CN)NC(=O)[C@@H](NC(=O)[C@H](CCN)NC(=O)c2ccc(C#N)c(-c3ccccc3)c2)[C@@H](C)O)CCNC(=O)[C@H]([C@@H](C)O)NC(=O)[C@H](CCN)NC(=O)[C@H](CCN)NC1=O (X15-[Dab]T[Dap][Dab][Dab][dF]L[Dab][Dab]T; lactam 4-C)
Acinetobacter baumannii [1]
  MIC: 0.25 µg/mL
Escherichia coli
  MIC: 0.125 µg/mL
Acinetobacter baumannii [2]
  MIC: 0.5 µg/mL
Acinetobacter baumannii [3]
  MBC: 0.5 µg/mL (≈ 0.399 µM)
[4]
  CC50 at 24 h: 39 µM
Pseudomonas aeruginosa [5]
  MIC: 0.25 µg/mL
Klebsiella pneumoniae
  MIC: 0.25 µg/mL
Pseudomonas aeruginosa [6]
  MIC: 2 µg/mL
Pseudomonas aeruginosa [7]
  MBC: 4 µg/mL (≈ 3.19 µM)

## COc1cc(C(=O)N[C@@H](CCN)C(=O)N[C@H](C(=O)N[C@@H](CN)C(=O)N[C@H]2CCNC(=O)[C@H]([C@@H](C)O)NC(=O)[C@H](CCN)NC(=O)[C@H](CCN)NC(=O)[C@H](CC(C)C)NC(=O)[C@@H](Cc3ccccc3)NC(=O)[C@H](CCN)NC2=O)[C@@H](C)O)cc(-c2ccccc2)n1 (X16-[Dab]T[Dap][Dab][Dab][dF]L[Dab][Dab]T; lactam 4-C)
Acinetobacter baumannii [1]
  MIC: 0.5 µg/mL
Escherichia coli
  MIC: 0.25 µg/mL
Acinetobacter baumannii [2]
  MIC: 4 µg/mL
Acinetobacter baumannii [3]
  MBC: 4 µg/mL (≈ 3.17 µM)
[4]
  CC50 at 24 h: 24 µM
Pseudomonas aeruginosa [5]
  MIC: 0.5 µg/mL
Klebsiella pneumoniae
  MIC: 0.25 µg/mL
Pseudomonas aeruginosa [6]
  MIC: 1 µg/mL
Pseudomonas aeruginosa [7]
  MBC: 1 µg/mL (≈ 0.793 µM)

## CC(C)C[C@@H]1NC(=O)[C@@H](Cc2ccccc2)NC(=O)[C@H](CCN)NC(=O)[C@@H](NC(=O)[C@H](CN)NC(=O)[C@@H](NC(=O)[C@H](CCN)NS(=O)(=O)c2cccc(-c3ccccc3)c2)[C@@H](C)O)CCNC(=O)[C@H]([C@@H](C)O)NC(=O)[C@H](CCN)NC(=O)[C@H](CCN)NC1=O (X17-[Dab]T[Dap][Dab][Dab][dF]L[Dab][Dab]T; lactam 4-C)
Acinetobacter baumannii [1]
  MIC: 1 µg/mL
Escherichia coli
  MIC: 0.25 µg/mL
Acinetobacter baumannii [2]
  MIC: 64 µg/mL
Acinetobacter baumannii [3]
  MBC: > 64 µg/mL
[4]
  CC50 at 24 h: 42 µM
Pseudomonas aeruginosa [5]
  MIC: 0.25 µg/mL
Klebsiella pneumoniae
  MIC: 0.5 µg/mL
Pseudomonas aeruginosa [6]
  MIC: 2 µg/mL
Pseudomonas aeruginosa [7]
  MBC: 4 µg/mL (≈ 3.16 µM)

## CC(C)C[C@@H]1NC(=O)[C@@H](Cc2ccccc2)NC(=O)[C@H](CCN)NC(=O)[C@@H](NC(=O)[C@H](CN)NC(=O)[C@@H](NC(=O)[C@H](CCN)NC(=O)c2ccnc(-c3cccc(Cl)c3)c2)[C@@H](C)O)CCNC(=O)[C@H]([C@@H](C)O)NC(=O)[C@H](CCN)NC(=O)[C@H](CCN)NC1=O (X19-[Dab]T[Dap][Dab][Dab][dF]L[Dab][Dab]T; lactam 4-C)
Acinetobacter baumannii [1]
  MIC: 0.25 µg/mL
Escherichia coli
  MIC: 0.125 µg/mL
Acinetobacter baumannii [2]
  MIC: 0.5 µg/mL
Acinetobacter baumannii [3]
  MBC: 0.5 µg/mL (≈ 0.395 µM)
[4]
  CC50 at 24 h: 34 µM
Pseudomonas aeruginosa [5]
  MIC: 0.5 µg/mL
Klebsiella pneumoniae
  MIC: 0.5 µg/mL
Pseudomonas aeruginosa [6]
  MIC: 1 µg/mL
Pseudomonas aeruginosa [7]
  MBC: 1 µg/mL (≈ 0.791 µM)

## CC(C)C[C@@H]1NC(=O)[C@@H](Cc2ccccc2)NC(=O)[C@H](CCN)NC(=O)[C@@H](NC(=O)[C@H](CN)NC(=O)[C@@H](NC(=O)[C@H](CCN)NC(=O)c2cccc(-c3ccccc3)c2)[C@@H](C)O)CCNC(=O)[C@H]([C@@H](C)O)NC(=O)[C@H](CCN)NC(=O)[C@H](CCN)NC1=O ({Benzoyl(3-Ph)}-[Dab]T[Dap][Dab][Dab][dF]L[Dab][Dab]T; lactam 4-C)
Acinetobacter baumannii [1]
  MIC: 0.25 µg/mL
Escherichia coli
  MIC: 0.25 µg/mL
Acinetobacter baumannii [2]
  MIC: 2 µg/mL
Acinetobacter baumannii [3]
  MBC: 2 µg/mL (≈ 1.63 µM)
[4]
  CC50 at 24 h: 21 µM
Pseudomonas aeruginosa [5]
  MIC: 0.5 µg/mL
Klebsiella pneumoniae
  MIC: 0.5 µg/mL
Pseudomonas aeruginosa [6]
  MIC: 1 µg/mL
Pseudomonas aeruginosa [7]
  MBC: 2 µg/mL (≈ 1.63 µM)

## CC(C)C[C@@H]1NC(=O)[C@@H](Cc2ccccc2)NC(=O)[C@H](CCN)NC(=O)[C@@H](NC(=O)[C@H](CN)NC(=O)[C@@H](NC(=O)[C@H](CCN)NC(=O)c2ccc(-c3ccccc3)cc2)[C@@H](C)O)CCNC(=O)[C@H]([C@@H](C)O)NC(=O)[C@H](CCN)NC(=O)[C@H](CCN)NC1=O ({Benzoyl(4-Ph)}-[Dab]T[Dap][Dab][Dab][dF]L[Dab][Dab]T; lactam 4-C)
Acinetobacter baumannii [1]
  MIC: 0.25 µg/mL
Escherichia coli
  MIC: 0.25 µg/mL
Acinetobacter baumannii [2]
  MIC: 1 µg/mL
Acinetobacter baumannii [3]
  MBC: 1 µg/mL (≈ 0.813 µM)
[4]
  CC50 at 24 h: 28 µM
Pseudomonas aeruginosa [5]
  MIC: 0.5 µg/mL
Klebsiella pneumoniae
  MIC: 0.25 µg/mL
Pseudomonas aeruginosa [6]
  MIC: 0.5 µg/mL
Pseudomonas aeruginosa [7]
  MBC: 1 µg/mL (≈ 0.813 µM)

## CC(C)C[C@@H]1NC(=O)[C@@H](Cc2ccccc2)NC(=O)[C@H](CCN)NC(=O)[C@@H](NC(=O)[C@H](CN)NC(=O)[C@@H](NC(=O)[C@H](CCN)NC(=O)c2ccnc(-c3ccccc3)c2)[C@@H](C)O)CCNC(=O)[C@H]([C@@H](C)O)NC(=O)[C@H](CCN)NC(=O)[C@H](CCN)NC1=O ({Isonicotinoyl(2-Ph)}-[Dab]T[Dap][Dab][Dab][dF]L[Dab][Dab]T; lactam 4-C)
Acinetobacter baumannii [1]
  MIC: 0.25 µg/mL
Escherichia coli
  MIC: 0.125 µg/mL
Acinetobacter baumannii [2]
  MIC: 1 µg/mL
Acinetobacter baumannii [3]
  MBC: 1 µg/mL (≈ 0.813 µM)
[4]
  CC50 at 24 h: 82 µM
Pseudomonas aeruginosa [5]
  MIC: 0.25 µg/mL
Klebsiella pneumoniae
  MIC: 0.25 µg/mL
Pseudomonas aeruginosa [6]
  MIC: 2 µg/mL
Pseudomonas aeruginosa [7]
  MBC: 4 µg/mL (≈ 3.25 µM)

## CC(C)C[C@@H]1NC(=O)[C@@H](Cc2ccccc2)NC(=O)[C@H](CCN)NC(=O)[C@@H](NC(=O)[C@H](CN)NC(=O)[C@@H](NC(=O)[C@H](CCN)NC(=O)Nc2cccc(-c3ccccc3)c2)[C@@H](C)O)CCNC(=O)[C@H]([C@@H](C)O)NC(=O)[C@H](CCN)NC(=O)[C@H](CCN)NC1=O ({X18-CO}-[Dab]T[Dap][Dab][Dab][dF]L[Dab][Dab]T; lactam 4-C)
Acinetobacter baumannii [1]
  MIC: 0.25 µg/mL
Escherichia coli
  MIC: 0.25 µg/mL
Acinetobacter baumannii [2]
  MIC: 4 µg/mL
Acinetobacter baumannii [3]
  MBC: 4 µg/mL (≈ 3.21 µM)
[4]
  CC50 at 24 h: 15 µM
Pseudomonas aeruginosa [5]
  MIC: 0.5 µg/mL
Klebsiella pneumoniae
  MIC: 0.25 µg/mL
Pseudomonas aeruginosa [6]
  MIC: 1 µg/mL
Pseudomonas aeruginosa [7]
  MBC: 1 µg/mL (≈ 0.804 µM)

## CC(C)C[C@@H]1NC(=O)[C@@H](Cc2ccccc2)NC(=O)[C@H](CCN)NC(=O)[C@@H](NC(=O)[C@H](CCN)NC(=O)[C@@H](N)[C@@H](C)O)CCNC(=O)[C@H]([C@@H](C)O)NC(=O)[C@H](CCN)NC(=O)[C@H](CCN)NC1=O [POLYMYXIN B NONAPEPTIDE] (H-T[Dab][Dab][Dab][dF]L[Dab][Dab]T; lactam 3-C)
Acinetobacter baumannii [1]
  MIC: > 64 µg/mL
Escherichia coli
  MIC: > 64 µg/mL
Acinetobacter baumannii [2]
  MIC: > 64 µg/mL
Acinetobacter baumannii [3]
  MBC: > 64 µg/mL
[4]
  CC50 at 24 h: > 100 µM
Pseudomonas aeruginosa [5]
  MIC: > 64 µg/mL
Klebsiella pneumoniae
  MIC: > 64 µg/mL
Pseudomonas aeruginosa [6]
  MIC: > 64 µg/mL
Pseudomonas aeruginosa [7]
  MBC: > 64 µg/mL
